Experiments:
UBC9 (SUMO E2 enzyme) = UBC9 (SUMO E2 enzyme) (Homo sapiens, UniProt P63279); assay: reconstituted sumoylation cascade, electrophoretic mobility shift IC50; type: biochemical
How it was run: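 Reconstituted cascade in 50 mM Tris pH 9.0 with 5 mM MgCl2 and 1 mM DTT. Contains SUMO E1 0.1 µM, His-tagged SUMO-1 1.4 µM, UBC9 0.25 µM and a 5-FAM-labelled peptide substrate at 1.0 µM. Started with ATP (final 2 mM), run with test compound at varying concentrations for 90 min at room temperature, then EDTA-quenched. Conversion read by microfluidic mobility shift. IC50 from the mean of three replicates.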

[1] = biological target: T1, SUMO-activating enzyme 1/2 (SAE 1/2, SUMO E1) (Homo sapiens, UniProt Q9UBT2); assay: E1-SUMO-1 thioester formation gel assay with fluorescent SUMO-1; type: biochemical
T1 sequence (Q9UBT2 1-640): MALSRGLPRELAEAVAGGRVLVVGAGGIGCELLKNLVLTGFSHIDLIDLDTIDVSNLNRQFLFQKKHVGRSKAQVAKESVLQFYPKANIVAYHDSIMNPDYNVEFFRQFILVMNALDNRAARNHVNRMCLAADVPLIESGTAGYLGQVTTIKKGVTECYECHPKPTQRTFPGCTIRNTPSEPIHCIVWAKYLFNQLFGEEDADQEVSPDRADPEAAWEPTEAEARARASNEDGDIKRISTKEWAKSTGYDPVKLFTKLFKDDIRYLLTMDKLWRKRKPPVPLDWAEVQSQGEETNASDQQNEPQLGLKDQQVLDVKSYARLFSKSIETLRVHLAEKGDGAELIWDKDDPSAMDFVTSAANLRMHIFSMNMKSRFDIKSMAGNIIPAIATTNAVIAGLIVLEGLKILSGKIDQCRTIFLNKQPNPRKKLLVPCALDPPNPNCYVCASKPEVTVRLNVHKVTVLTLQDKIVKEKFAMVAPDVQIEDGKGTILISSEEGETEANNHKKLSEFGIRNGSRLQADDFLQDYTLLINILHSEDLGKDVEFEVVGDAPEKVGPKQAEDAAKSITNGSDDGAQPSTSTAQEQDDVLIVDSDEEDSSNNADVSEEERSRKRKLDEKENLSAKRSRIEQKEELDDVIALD
T1 sequence (Q9UBE0 1-346 partner): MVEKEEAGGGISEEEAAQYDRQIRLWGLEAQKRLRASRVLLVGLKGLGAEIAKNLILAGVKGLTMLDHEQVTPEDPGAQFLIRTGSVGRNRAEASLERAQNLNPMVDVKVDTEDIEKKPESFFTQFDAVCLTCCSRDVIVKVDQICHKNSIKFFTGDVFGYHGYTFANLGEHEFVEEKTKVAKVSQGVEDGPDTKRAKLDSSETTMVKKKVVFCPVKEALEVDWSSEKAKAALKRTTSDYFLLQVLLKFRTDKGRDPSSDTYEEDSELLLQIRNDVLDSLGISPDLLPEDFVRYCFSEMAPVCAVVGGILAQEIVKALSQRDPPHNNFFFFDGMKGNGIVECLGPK

Sequence of UBC9 (SUMO E2 enzyme) (P63279 2-158): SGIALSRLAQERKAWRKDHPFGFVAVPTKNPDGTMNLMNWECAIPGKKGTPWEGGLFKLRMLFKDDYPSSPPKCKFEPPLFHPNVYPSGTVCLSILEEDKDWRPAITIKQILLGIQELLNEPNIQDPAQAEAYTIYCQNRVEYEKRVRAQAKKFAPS
Sequence of UBC9 (SUMO E2 enzyme) (P63165 2-97 partner): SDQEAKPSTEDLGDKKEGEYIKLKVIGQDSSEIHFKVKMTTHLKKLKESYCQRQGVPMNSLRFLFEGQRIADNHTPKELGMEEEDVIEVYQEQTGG

IC50 (UBC9 (SUMO E2 enzyme)) [µM] | SMILES | IC50 [1] [µM]
6 ± 1.3 | O=c1cc(-c2ccc(O)c(O)c2O)oc2ccccc12 [2-D08, 2’,3’,4’-trihydroxyflavone] | 
 | CCCCCC/C=C\CCCCCCCc1cccc(O)c1C(=O)O [ginkgolic acid] | 9.1
